First the molecules themselves.
B1: tRNA (parent)
chain: GUUCCGUUGGCGUAAUGGUAACGCGUCUCCCUCCUAAGGAGAAGACUGCGGGUUCGAGUCCCGUACGGAACG

Variants at the floor of the assay were thinned out.

The variants in the data set derive from B1. Description: yeast fitness relative to wild type (ratio to wild type); higher = fitter; tRNA-Arg(CCU), competitive growth, 37 C, YPD. An outline of the steps:
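The tRNA-Arg(CCU) gene variants were made by chemical synthesis with a 3% per-site mutation rate at 69 sites and inserted at the native genomic locus of Saccharomyces cerevisiae. After pooling, the strains were competed in YPD at 37°C for 24 hours in six parallel replicates. Gene amplicons from the start population and each end population were read by 100-nucleotide paired-end sequencing, and Darwinian fitness relative to wild type was taken from genotype frequency changes. Genotypes needed ≥ 100 starting reads, and estimates < 0.5 were set to 0.5.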
Regarding C5A U13A A70C, the yeast fitness is ≤ 0.5.
With G6A C22U C30G A36G C62U A65U, the yeast fitness is ≤ 0.5.
Consider U16C C24G, for which the yeast fitness was found to be 0.64.
In the case of U16G U54C A69C, the yeast fitness amounted to 0.718.
For the variant U7C G51C, the yeast fitness was determined as 0.6.
On to G51C A69U, for which the yeast fitness was 0.624.
For the variant A15C U28A G39A A65G, the yeast fitness was ≤ 0.5.
The same measure for C29U C31A C55U A57C: 0.62; for G12C G41C: 0.748.
As to U8A A15G G50C C55U C60G A69G, the yeast fitness is ≤ 0.5.
As for C4U C60G G67A, the yeast fitness was ≤ 0.5.
On to U2C C34G, for which the yeast fitness was found to be 0.62.
For the variant C60A G68U, the yeast fitness worked out at 0.587.
Take A14U C31G C61G A69G: the yeast fitness is ≤ 0.5.
The same measure for C30A G38A A42U: ≤ 0.5; for U8G G18C A37G A40G G63C: 0.506; for C5G U32A C62U: 0.532.
U28A A36G C66G: the yeast fitness was ≤ 0.5.
On to U8A A36U G39A C66U, for which the yeast fitness is ≤ 0.5.
As to C5G G23A U54A, the yeast fitness was ≤ 0.5.
Take G9C C29G C34G C60G: the yeast fitness is 0.534.
Turning to U19C A20G G67A, the yeast fitness is 0.76.
On to C34G C49G, for which the yeast fitness came out at 0.657.
As for A15G U19A, the figure is 1.13; as for G9C U16G C29A C66U, ≤ 0.5; as for G6A U28A G68A, 0.533.
Consider C30G A37U G38A A57C A65C, for which the yeast fitness is ≤ 0.5.
As for C5G A37C C61U, the yeast fitness was ≤ 0.5.
As for C11U A57C G63A, the figure is ≤ 0.5; as for G6A A14U C30U A69U, ≤ 0.5; as for C4U C11A U26G G50C, 0.536.
For U16A C31A C33A U35C U47A, the yeast fitness was ≤ 0.5.
Take C29G A42G C46A A57C: the yeast fitness was ≤ 0.5.
C4G G17A U28A C31G A57G C62U: the yeast fitness was ≤ 0.5.
Turning to A14G G44A C46A G52A C66U, the yeast fitness is ≤ 0.5.
On to A21G A36U C61U, for which the yeast fitness is ≤ 0.5.
For G41C G58A, the yeast fitness amounted to 0.948.
Take A21C C27U G48C: the yeast fitness was found to be 0.547.
For the variant U35C A65U, the yeast fitness is 0.739.
As to A15U C24G A45G G52A U54A, the yeast fitness is ≤ 0.5.
As for C34A A36C C46A, the yeast fitness is ≤ 0.5.
Turning to U2G G9A U16G C62U U64C, the yeast fitness is ≤ 0.5.
Turning to A20G U26A U35A A37U, the yeast fitness is 0.55.
As for A20G U28A A42G C55A C66A, the yeast fitness was ≤ 0.5.
With C5A C33U C62A, the yeast fitness was determined as 0.542.
With G38A A42C A45U G52A, the yeast fitness is ≤ 0.5.
Regarding U54C, the yeast fitness came out at 0.806.
For A20C C27U A36G A65G G67A, the yeast fitness stood at 0.542.
For C5G U19C G25A, the yeast fitness is 0.716.
As for C5A C34A, the figure is 0.606; as for C30A A42C G56A A57U, 0.558.
As to C11G C49U G58C, the yeast fitness was 0.597.
On to G6A U16C C34G G51A, for which the yeast fitness was ≤ 0.5.
Take U7G G10C C29A C55U A69U: the yeast fitness was 0.534.
As for U2G A57C, the yeast fitness amounted to 0.533.
As for C5A A40U G41C, the figure is 0.614.
G23C C34U A36U C49A C66U: the yeast fitness is ≤ 0.5.
Regarding G51A G52C C61U, the yeast fitness is 0.536.
For G39C A43U G58C, the yeast fitness amounted to 0.57.
Take G6A G9C C11G C34U G68A: the yeast fitness came to 0.574.
Consider G51A A57G, for which the yeast fitness was 0.819.
As to A14G A43C G50A, the yeast fitness amounted to 0.558.
Regarding A15G G23C A45G G52A, the yeast fitness stood at 0.65.
With G6A G41C A43G C49U, the yeast fitness came to 0.745.
For C24A C29U G50A A65G C66U, the yeast fitness was ≤ 0.5.
A36G A42G C46G: the yeast fitness was determined as 0.698.
The same measure for U2A U16G A42G A43U C46U C62U: ≤ 0.5; for C5G G48A G68C: 0.653.
For the variant G6A A20C C66U, the yeast fitness stood at 0.889.
Take C30A A69U: the yeast fitness worked out at 0.963.
With C34G A36G, the yeast fitness was 0.644.
As for U2C A40C G48A, the figure is 0.751.
As to C4U C29U A36U A65U, the yeast fitness is 0.557.
C4U G52A C55U U64C: the yeast fitness was ≤ 0.5.
For the variant C22U C31A C60U, the yeast fitness is ≤ 0.5.
For U3C G12C A20G A43G C61U, the yeast fitness is ≤ 0.5.
The same measure for G25C C29G G52A A69U: ≤ 0.5; for C33U G41C C55A A69C: ≤ 0.5; for C22G A36G A37C C46A C49G U64G: ≤ 0.5.
The same measure for C34G C49A U59G: 0.547.
Regarding A14U G17A G23A, the yeast fitness is ≤ 0.5.
As for A21G G39A A70G, the yeast fitness was 0.872.
As for C4A C24G G44C A70U, the figure is ≤ 0.5; as for G9A U28A C55U G68A, ≤ 0.5.
As for U3A G9A A14C C55U A70G, the figure is ≤ 0.5; as for U3C G6C, 0.753.
With U7C A14C, the yeast fitness is 0.679.
The same measure for C4A G25C C61G: 0.711; for C30U A36G A37G: 0.548; for G44C U54C: 0.977.
Consider U2C C31A, for which the yeast fitness came to 0.879.
On to A42C A65C, for which the yeast fitness was determined as 0.942.
For G6C C31A G38A A65G, the yeast fitness was ≤ 0.5.
As for C11G G12A C22A A36C C61G A69C, the figure is ≤ 0.5; as for G17C U32G C33U G56A G58A, ≤ 0.5.
Take C29U C60A: the yeast fitness turned out to be 0.627.
In the case of G52C A65C A70G, the yeast fitness came out at 0.515.
Turning to U8C G23C C29G A43U G50A A65C, the yeast fitness is ≤ 0.5.
With C31U G39A A57C, the yeast fitness is ≤ 0.5.
As for U13A C55U A70C, the figure is 0.571; as for U3A A20G C22U G44C, ≤ 0.5.
On to U19G G23A U35G, for which the yeast fitness is ≤ 0.5.
Regarding U16G U35C G56C, the yeast fitness is ≤ 0.5.
Regarding U8G U13A A43G U53A, the yeast fitness turned out to be 0.58.
As for C5U U16C A20G A40G A43G G67C, the yeast fitness was ≤ 0.5.
On to G12A A15G A65C A70G, for which the yeast fitness was ≤ 0.5.
C11G G58A A69U: the yeast fitness turned out to be 0.571.
Consider A15G C24G A37G, for which the yeast fitness was ≤ 0.5.
G18C G50A U59C: the yeast fitness is ≤ 0.5.
With G23C C33A A36U, the yeast fitness is 0.529.
As for U7C C24U A42G U54A C55G, the figure is ≤ 0.5; as for U28A G51C C55G A57C U64A G67C, ≤ 0.5; as for C29G U47C C49G C60G, 0.648.
Take A20U C22U C46U A57G: the yeast fitness was ≤ 0.5.
The same measure for C31G A37U C55G A57C: 0.541.
As to C27G A45G, the yeast fitness was 0.722.
On to U3C G12C A20U C22G G50A C61A, for which the yeast fitness is ≤ 0.5.
Regarding A20C C33U, the yeast fitness came out at 0.816.
Take C4U C11G C34U U53C: the yeast fitness was ≤ 0.5.
C5G C34G C66U: the yeast fitness is ≤ 0.5.
For G6A U13A A37C, the yeast fitness was ≤ 0.5.
For the variant A15C A45C G48A, the yeast fitness was 0.638.
Turning to G25A G52A A70U, the yeast fitness stood at 0.666.
As for U2A C24G G63A, the figure is 0.551; as for U8A C33U A65G, ≤ 0.5.
In the case of G38C G41A C61U, the yeast fitness worked out at 0.553.
On to C5G A37C G38A, for which the yeast fitness came to 0.562.
As for G17C C22U U32C A40U C66U, the figure is ≤ 0.5; as for G25C U47G G52A, 0.549.
As for C30G A40C C55A G58C A65U A70U, the figure is 0.769.
For the variant U32C A40U C60U G67C A70G, the yeast fitness was ≤ 0.5.
For the variant A43U C60G U64A, the yeast fitness stood at 0.679.
For U16C A43C U54A C60U G68A, the yeast fitness is 0.55.
On to G6C G17A C24A U32C A45C, for which the yeast fitness is ≤ 0.5.
For C11A A20U U32C, the yeast fitness was determined as 0.733.
Regarding G12C G67A A69C, the yeast fitness was ≤ 0.5.
On to G9A A43C A57U C66U, for which the yeast fitness was determined as 0.516.
On to U2G C29U C55U, for which the yeast fitness came to 0.527.
In the case of G39C U64C, the yeast fitness stood at 0.959.
For G51C A57G C61U A65C, the yeast fitness is ≤ 0.5.
Consider C4G C5G U13C U28G, for which the yeast fitness was ≤ 0.5.
As for C24G C27U C33U A45G G50C G68A, the yeast fitness was ≤ 0.5.
For A21G G23A C46A, the yeast fitness is 0.543.
For the variant A20C U28A C31G C55A G68C, the yeast fitness was ≤ 0.5.
As for U8A C66U, the figure is 0.775; as for G9A A15G U16A G23C, ≤ 0.5.
G17A C22G C27A C62G: the yeast fitness was ≤ 0.5.
The same measure for G38C C46G C55G C61G: ≤ 0.5; for G10A G39C C62U G63A A70U: ≤ 0.5; for U7C G12A C24U: ≤ 0.5.
For U54G C60U, the yeast fitness is ≤ 0.5.
For A21U C22G C60G G68A, the yeast fitness was ≤ 0.5.
Regarding C24A U32C, the yeast fitness is 0.612.
In the case of A43C G50A, the yeast fitness was 0.803.
A20G U28G A57U A70U: the yeast fitness was ≤ 0.5.
C31U A36C G38A: the yeast fitness was 0.558.
Turning to U7C C29G A40U, the yeast fitness was 0.665.
As for U19A A37G, the figure is 0.657.
For the variant C24A C27U U28G G68U, the yeast fitness stood at 0.529.
For C27G G67C, the yeast fitness amounted to 0.677.
Take A14G G18A A21U U26C G48A: the yeast fitness was ≤ 0.5.
As for G9A G51A, the figure is 0.919; as for C27G C46U G50A C66U, ≤ 0.5.
For C31A G48C, the yeast fitness stood at 0.661.
Regarding U8A A14C C31A G41C C49A G56A G67C, the yeast fitness was ≤ 0.5.
As to G10C A57U, the yeast fitness stood at 0.548.
The same measure for C11A A21U: 0.606.
